Most compounds without a hit are left out; they make up all but 3% or so of the library.
PKD1 kinase inh: PKD1 (human) kinase inhibition; Q15139; PKD1 kinase fluorescence polarization assay; inhibition, % (test concentration not listed); 200,000 tested, 0.056% active; AID 797; in the data active = inhibition above about 50%
Rad51 HR inh: blocks human Rad51 in homologous recombination | hRad51 DNA strand exchange, fluorescence dequenching | inhibition, % at 10 µM | 200,000 tested, 0.085% active | AID 1385;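 active = inhibition above 40% at the single screening dose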;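 also: 0% = DMSO control wells and 100% = blanks with heterologous ssDNA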
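Material: hRad51 filaments on single-stranded DNA; Reagent: Donor/quencher-labelled 47-bp dsDNA substrate; Compound: 10 µM final, single point; Schedule: 37 °C 15-min filament assembly, 30-min compound preincubation, 15-min exchange; Technique: FRET fluorescence, excitation 485 nm, emission 520 nm; Benchmarks: control wells and blank wells on each plate.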
KCC2 mod: KCC2 (human) Cl- transport modulation; KCC2 cells, thallium flux FluoZin-2 fluorescence; B-score of Tl+ flux slope (higher = more flux/activation; lower = inhibition) at 10 µM; 190,000 tested, 2.2% active; AID 1456;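 active = thallium flux slope and its plate-corrected score both differing from the plate sample mean at a set confidence after two filtering rounds, in either direction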;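 also: slope of fluorescence scaled to starting intensity during 10 to 20 s after thallium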
Target sequence (Q9H2X9 whole entry, looked up): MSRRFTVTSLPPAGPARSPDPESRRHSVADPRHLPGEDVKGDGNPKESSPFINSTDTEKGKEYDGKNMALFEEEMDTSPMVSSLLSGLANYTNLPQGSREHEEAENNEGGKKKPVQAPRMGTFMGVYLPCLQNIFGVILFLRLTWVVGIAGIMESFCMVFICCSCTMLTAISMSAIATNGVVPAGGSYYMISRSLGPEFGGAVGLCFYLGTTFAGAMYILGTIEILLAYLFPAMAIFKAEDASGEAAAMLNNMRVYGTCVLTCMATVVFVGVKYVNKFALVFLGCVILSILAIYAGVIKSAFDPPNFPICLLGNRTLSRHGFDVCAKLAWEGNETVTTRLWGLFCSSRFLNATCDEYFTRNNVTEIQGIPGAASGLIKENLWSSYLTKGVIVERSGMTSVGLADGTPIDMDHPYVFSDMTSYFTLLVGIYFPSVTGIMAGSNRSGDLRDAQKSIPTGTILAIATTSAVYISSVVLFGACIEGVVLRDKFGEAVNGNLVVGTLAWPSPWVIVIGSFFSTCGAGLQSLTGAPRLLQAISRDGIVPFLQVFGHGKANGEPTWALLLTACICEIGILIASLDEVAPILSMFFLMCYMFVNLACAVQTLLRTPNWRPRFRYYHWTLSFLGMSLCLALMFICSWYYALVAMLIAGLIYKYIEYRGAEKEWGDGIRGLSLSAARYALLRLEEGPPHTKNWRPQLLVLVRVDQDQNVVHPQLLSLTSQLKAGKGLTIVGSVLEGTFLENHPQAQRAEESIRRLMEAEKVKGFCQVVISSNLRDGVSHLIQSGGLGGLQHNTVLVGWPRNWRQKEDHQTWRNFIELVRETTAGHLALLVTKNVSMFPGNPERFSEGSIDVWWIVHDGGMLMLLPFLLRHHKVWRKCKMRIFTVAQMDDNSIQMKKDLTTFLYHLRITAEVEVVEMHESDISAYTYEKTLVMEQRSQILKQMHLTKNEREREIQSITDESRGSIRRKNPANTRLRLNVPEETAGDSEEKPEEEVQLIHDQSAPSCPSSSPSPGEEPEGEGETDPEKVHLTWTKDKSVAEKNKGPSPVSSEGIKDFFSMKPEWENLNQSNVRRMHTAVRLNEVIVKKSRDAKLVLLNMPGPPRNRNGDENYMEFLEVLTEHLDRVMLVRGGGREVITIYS
ROMK mod: modulators of human ROMK potassium channel; P48048; 130,000 tested, 2% active; B-score at 10 µM; Tet-inducible ROMK, thallium flux fluorescence; actives lie on both sides;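 active = signal ratio slope over the read window, or its plate-corrected B-score, at least 3 SD from the plate mean, either direction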;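 also: B-score of the F/F0 ratio slope over 7 to 12 s after thallium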
Active calls of the source: *.

How did O=C(COC(=O)c1cncc(Br)c1)NC1CCCCCC1 do in these assays?
PKD1 kinase inh: 7; Rad51 HR inh: 2; KCC2 mod: -1.5; ROMK mod: -0.63

What do the screens show for `CCN(CC)S(=O)(=O)c1ccc2c(c1)nc(SC(C)C(N)=O)n2-c1ccc(OC)cc1` (stereo not drawn)?
PKD1 kinase inh: -7; Rad51 HR inh: 63*; KCC2 mod: 0.84

What do the screens show for `CCCSc1cc(NCCOC(=O)CCC)c([N+](=O)[O-])c2nonc12`?
PKD1 kinase inh: 2; Rad51 HR inh: 5; KCC2 mod: 0.58

How did COc1cc(CN2CCN(c3ccc(C)cc3)CC2)cc([N+](=O)[O-])c1O do in these assays?
PKD1 kinase inh: 4; Rad51 HR inh: 117*; KCC2 mod: 0.62

How did O=C(COC(=O)c1cc(S(=O)(=O)N2CCCC2)ccc1O)Nc1ccc(S(=O)(=O)N2CCOCC2)cc1 do in these assays?
Rad51 HR inh: 8; KCC2 mod: 0.91

How did NC(=S)N/N=C1/CCSc2ccc3ccccc3c21 do in these assays?
PKD1 kinase inh: -2; KCC2 mod: 4.4*; ROMK mod: -3.2*

How did COc1cccc(CN2CCNC(=O)C2CC(=O)N(C)Cc2cnccn2)c1OC (stereo not drawn) do in these assays?
PKD1 kinase inh: -7; Rad51 HR inh: 18; KCC2 mod: 0.33; ROMK mod: 0.51

Results for COc1ccc(C(=O)N/N=C/c2ccc3cccc(OCc4ccccc4)c3n2)cc1 ?
PKD1 kinase inh: -3; Rad51 HR inh: 0; KCC2 mod: 4.1*; ROMK mod: -0.094

How did O=C(CN1CC(=O)Nc2ccccc21)NCCc1ccc(Cl)cc1Cl do in these assays?
PKD1 kinase inh: 1; Rad51 HR inh: 10; KCC2 mod: -1.6; ROMK mod: -2

How did COc1ccc(/C=N/n2cncn2)cc1Cn1nc(C)c([N+](=O)[O-])c1C do in these assays?
KCC2 mod: 1.3

How did CC(C)CCn1c(=O)c2ccccc2n2c(CN3C(=O)NC4(CCC(C)CC4)C3=O)nnc12 (stereo not drawn) do in these assays?
PKD1 kinase inh: 1; Rad51 HR inh: 3; KCC2 mod: -0.044; ROMK mod: 4*

How did O=C(N/N=C/c1c(O)n(Cc2ccccc2)c(=O)c2ccccc12)c1cccnc1 do in these assays?
PKD1 kinase inh: 3; Rad51 HR inh: -69; KCC2 mod: -3.2*; ROMK mod: -4.4*

How did O=Cc1[nH]c2ccccc2c1N(C(=O)CCl)c1ccc([N+](=O)[O-])cc1 do in these assays?
Rad51 HR inh: 12; KCC2 mod: -0.068; ROMK mod: -2*

Results for O=C(N/N=C/c1ccccn1)c1ccc(Br)cc1 ?
PKD1 kinase inh: 6; Rad51 HR inh: -4; KCC2 mod: 4.2*

How did COCCN1C(=O)/C(=C/c2ccc(N3CCCC3)cc2)SC1=S do in these assays?
PKD1 kinase inh: 8; Rad51 HR inh: inactive; KCC2 mod: -0.96; ROMK mod: -3.5*

Results for Cc1ccnc(N2C(=O)CSC2c2ccc(Cl)cc2)c1 (stereo not drawn) ?
PKD1 kinase inh: 2; Rad51 HR inh: 15; KCC2 mod: -0.54; ROMK mod: -0.81

How did CCCC1=Nc2cc(C(=O)NCCCOC(C)C)ccc2Sc2ccccc21 do in these assays?
PKD1 kinase inh: -2; Rad51 HR inh: 2; KCC2 mod: 0.019; ROMK mod: 1.9

How did CC(C)CNC(=S)NC(=O)c1ccc([N+](=O)[O-])cc1 do in these assays?
PKD1 kinase inh: 6; KCC2 mod: 20*; ROMK mod: -0.73

How did COC(=O)c1ccccc1NC(=S)NC(=O)COc1ccc(C)cc1 do in these assays?
PKD1 kinase inh: -6; Rad51 HR inh: 7; KCC2 mod: 3.2

Results for Cc1ccccc1N(CC(=O)N/N=C/c1cc(C)n(-c2ccccc2C)c1C)S(C)(=O)=O ?
PKD1 kinase inh: -1; Rad51 HR inh: -3; KCC2 mod: -0.013; ROMK mod: 8.5*

Results for COC(=O)[C@@H]1C[C@@]2(O)[C@@H](O)[C@@H](O)[C@@H](O)C[C@H]2N1Cc1cc(OC)cc(OC)c1 ?
Rad51 HR inh: 0; KCC2 mod: 1.1

Results for Cc1ccc2c(c1)Sc1ccccc1CC2=O ?
PKD1 kinase inh: 2; Rad51 HR inh: 13

What do the screens show for `COc1ccc(CCNC(=O)c2c(N)no[n+]2[O-])cc1OC`?
PKD1 kinase inh: 1; Rad51 HR inh: -3; KCC2 mod: -0.69; ROMK mod: 0.57

How did COCCNC(=O)C(=O)NCC1OCCCN1S(=O)(=O)c1cccs1 (stereo not drawn) do in these assays?
PKD1 kinase inh: 7; Rad51 HR inh: -2; KCC2 mod: 1; ROMK mod: 0.93

How did Cc1ccc(NC(=O)c2ccccc2NS(=O)(=O)c2ccc(Cl)s2)cc1S(=O)(=O)N1CCOCC1 do in these assays?
PKD1 kinase inh: -7; KCC2 mod: -4.2*; ROMK mod: -3.1*

How did c1ccc(CCCNc2ncnc3nc[nH]c23)cc1 do in these assays?
PKD1 kinase inh: -1; Rad51 HR inh: -6; KCC2 mod: -0.24

How did O=C(Nc1cccc(Cl)c1)c1cc(N=Nc2ccc([N+](=O)[O-])cc2Cl)ccc1O do in these assays?
Rad51 HR inh: 10; KCC2 mod: 11*

Results for COCCCNc1c2c3c(cccc3[nH]c1=O)C(=O)c1ccccc1-2 ?
PKD1 kinase inh: 110*; Rad51 HR inh: inactive; KCC2 mod: inactive

Results for CCOC(=O)C(NC(C)=O)(Nc1ccc(S(=O)(=O)Nc2cc(C)on2)cc1)C(F)(F)F (stereo not drawn) ?
PKD1 kinase inh: -2; Rad51 HR inh: 41*; KCC2 mod: 0.016

Results for CCOc1ccc(C(=O)CC(NCc2cccs2)C(=O)O)cc1 (stereo not drawn) ?
PKD1 kinase inh: 11; Rad51 HR inh: 8; KCC2 mod: 0.79; ROMK mod: 0.6

What do the screens show for `Cc1ccc(C2CC2C(=O)NNC(=S)Nc2cccc(C)c2)cc1` (stereo not drawn)?
PKD1 kinase inh: 3; Rad51 HR inh: 0; KCC2 mod: 1; ROMK mod: -2

Results for CCCCNC(=S)NC(=O)c1ccc([N+](=O)[O-])cc1 ?
PKD1 kinase inh: -6; KCC2 mod: 21*; ROMK mod: -0.33

How did CN1CCN(C(=O)c2cc(COc3ccc(F)cc3Cl)on2)CC1c1ccccc1 (stereo not drawn) do in these assays?
PKD1 kinase inh: -1; Rad51 HR inh: 14; ROMK mod: -0.3

What do the screens show for `O=C(O)c1cn(-c2ccccc2)nc1-c1ccc(Cl)cc1`?
PKD1 kinase inh: -7; Rad51 HR inh: 0; KCC2 mod: -3.8*

What do the screens show for `CCc1[nH]nc2c1C(c1ccc(Br)s1)C(C#N)=C(N)O2` (stereo not drawn)?
PKD1 kinase inh: -3; Rad51 HR inh: 5; KCC2 mod: -4.4*; ROMK mod: -4.2*

How did Cc1ccc(-c2nnc(SCC(=O)Nc3cccc(C(=O)N4CCOCC4)c3)n2C)cc1 do in these assays?
PKD1 kinase inh: -12; Rad51 HR inh: 5; KCC2 mod: -0.51; ROMK mod: 0.62

How did COc1ccc(N2C(=O)[C@@H]3[C@H](C2=O)[C@H]2c4ccccc4C=CN2[C@@H]3C(C)=O)cc1 do in these assays?
PKD1 kinase inh: -17; Rad51 HR inh: 0; KCC2 mod: -0.45; ROMK mod: -3.6*

How did Nc1nc2ccccc2n1CCOc1ccccc1Cl do in these assays?
PKD1 kinase inh: -3; Rad51 HR inh: -11; ROMK mod: -3.9*

What do the screens show for `Fc1ccc(NC(=S)N/N=C/c2cccc(Br)c2)c(F)c1`?
PKD1 kinase inh: -2; Rad51 HR inh: -1; KCC2 mod: 4*; ROMK mod: -1.7
